APP 5UTR inh: APP translation inhibition; SH-SY5Y APP 5'UTR-luciferase reporter, luminescence; inhibition, % at 2 µM; 0.82% of 190,000 active;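 active means inhibition above a set limit, derived from the sample mean plus 3 SD, cut at about 45% in these data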
Ba/F3 V617F tox: loss of viability in JAK2V617F-driven Ba/F3 cells; AID 1446; 1.1% of 220,000 active; Ba/F3 EpoR-JAK2V617F viability, ATP luminescence; inhibition, % at 5.6 µM;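 active means inhibition above the campaign mean plus 3 SD over all tested compounds, cut at about 24% in these data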;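 further: cytokine-independent growth of Ba/F3 cells driven by EpoR plus mutant JAK2; 0% = DMSO-treated cells and 100% = JAK inhibitor I control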
MT stabilize HCS: microtubule stabilization, imaging screen; HeLa tubulin immunostaining HCS, 24 h; share of cells brighter than vehicle mean+2SD; % tubulin-high responders, % at 10 µM; AID 2205; 0.83% of 200,000 active;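 active means plate Z-score above 3 for both tubulin-high and condensed-nucleus cell shares, with cell loss under 80%, at 10 µM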;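 further: anti alpha tubulin signal scored within the nucleus-defined area of each cell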
b-catenin transl: alters nuclear translocation of beta-catenin in HeLa cells; 0.3% of 190,000 active; nuclear translocation activity, % at 5 µM; immunofluorescence imaging;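 active means nuclear translocation activity above 50% at 5 µM, with a well cell count of 50 or more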;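 further: per-cell ratio of nuclear to cytoplasmic median beta-catenin stain intensity; plate controls were DMSO negative control for no effect and GSK-3 inhibitor IX positive control for full effect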
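test system = HeLa cells, endogenous beta-catenin | dosing = single 5 µM dose plus 0.02–20 µM confirmation series | times = compound treatment 24 h, 37°C, 5% CO2 | technique = beta-catenin immunofluorescence imaging with DAPI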
BaF3 parental: parental Ba/F3 viability inhibition as JAK2V617F counter-screen | inhibition, % at 5.6 µM | 1.1% of 220,000 active | AID 1486 | CellTiter-Glo ATP luminescence;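 active means inhibition above a per-campaign cutoff, the mean inhibition of all tested compounds plus 3 SD, cut at about 27% in these data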;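 further: 0% = DMSO wells and 100% = JAK Inhibitor I control wells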
IEC-6 cytotox: kills IEC-6 intestinal cells in KLF5 counter-screen. IEC-6 cytotoxicity, luminescence viability. inhibition, % at 5 µM. 0.78% of 290,000 active. AID 1825;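 further: 0% = plate median of test compound wells and 100% = cytotoxic reference compound wells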
IEC-6 cytotox cf: confirmation of cytotoxic compounds in rat IEC-6 intestinal epithelial cells; shares compounds with IEC-6 cytotox; IEC-6 rat intestinal epithelial viability, luminescence; inhibition, % at 5 µM; 63% of 1,900 active; AID 1907;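 further: 0% = vehicle and 100% = reference cytotoxic drug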
* = called active by the depositor; nt = no result shown. Rows were chosen to be rich in hits. Some 2.2% of all compounds tested hit in one or more screens of this group. Unless noted, no stated cut-off is given here; in the data, active means inhibition above about 22%; inactive means the rest.

SMILES	APP 5UTR inh	Ba/F3 V617F tox	MT stabilize HCS	b-catenin transl	BaF3 parental	IEC-6 cytotox	IEC-6 cytotox cf
O=C(NC(=S)Nc1ccc(N2CCCC2)cc1)c1ccc(F)cc1	nt	nt	nt	nt	nt	1	nt
O=c1[nH]c2ccccc2nc1NCc1ccccc1	nt	nt	nt	nt	nt	9	nt
COc1cccc(OC)c1C(=O)Nc1ccc(S(=O)(=O)N2CCCCC2)cc1	nt	nt	nt	nt	nt	-1	nt
COC(=O)c1ccc(C(=O)NC2CCCc3c2cnn3-c2ccc(C)c(C)c2)cc1 (stereo not given)	nt	nt	nt	nt	nt	76*	58*
O=C(c1ccco1)N1CCN(Cc2cccc3ccccc23)CC1	nt	nt	nt	nt	nt	26*	16
COc1cccc(-c2csc(N3CCN(C(=S)Nc4ccccc4)CC3)n2)c1	-23	2	2	-2	10	5	nt
Cc1ccc2nc(NCc3ccccc3)[nH]c2c1	10	85*	22*	11	76*	82*	51*
Cn1c(=O)c2c(nc(NCc3cccnc3)n2Cc2cccc(C(F)(F)F)c2)n(C)c1=O	-11	53*	6	2	53*	25*	25*
COc1ccc(C(=O)N2CCN(c3ccc([N+](=O)[O-])c(NCCc4ccc(OC)c(OC)c4)c3)CC2)cc1	18	6	3	2	12	1	nt
O=C(COc1ccc(C(=S)N2CCOCC2)cc1)N1CCOCC1	nt	nt	nt	nt	nt	-1	nt
Cc1ccc(-c2ocnc2C(=O)Nc2ccccc2NC(=O)c2ccccn2)cc1	nt	nt	nt	nt	nt	27*	20
Cc1[nH]c2ccccc2c1/C=C/c1nc2ccccc2c(=O)[nH]1	nt	5	nt	1	3	15	nt
CCOc1cc(NC(=O)c2cccs2)c(OCC)cc1NC(=O)CCC(=O)NCc1ccccn1	nt	81*	nt	1	64*	57*	12
CCCNC(=O)c1cc(Cl)c(NC(=O)C2=CSCCO2)cc1OC	nt	nt	nt	nt	nt	5	nt
CCc1ccccc1N(C)S(=O)(=O)c1ccc(-c2cc(C)no2)s1	nt	nt	nt	nt	nt	47*	18
C=CCSc1nccc(-c2nn(-c3ccc(C)cc3)ccc2=O)n1	88*	37*	39*	33	46*	39*	34*
O=C(O)c1cccc(-c2ccc3c(c2)OCO3)c1	nt	nt	nt	nt	nt	2	nt
O=C(CSc1nc2ccccc2n1-c1ccccc1)Nc1ncc(Cl)cc1Cl	3	2	7	5	1	64*	39*
COc1cc2ncnc(Nc3ccc4c(c3)OCO4)c2cc1OC	nt	nt	nt	nt	nt	27*	58*
Cc1nsc2nc3c(F)c(F)c(F)c(F)c3cc12	nt	nt	nt	nt	nt	29*	5
N#CC1=C(N)Oc2cc(N)ccc2C1c1cccc(Br)c1 (stereo not given)	nt	nt	nt	nt	nt	81*	54*
Cc1onc(-c2ccccc2)c1C(=O)N1CCN(c2ncccc2C(F)(F)F)CC1	nt	nt	nt	nt	nt	6	nt
CCOC(=O)C1CCCN(S(=O)(=O)c2ccc3c(c2)N(C)C(=O)CC(=O)N3C)C1 (stereo not given)	nt	nt	nt	nt	nt	15	nt
CCc1cccc(NS(=O)(=O)c2ccc3c(c2)N(C)CCO3)c1	nt	nt	nt	nt	nt	5	nt
Cc1ccc2[nH]c3c(c2c1)CCCC3NC(=O)CCl (stereo not given)	nt	nt	nt	nt	nt	56*	60*
SMILES	APP 5UTR inh	Ba/F3 V617F tox	MT stabilize HCS	b-catenin transl	BaF3 parental	IEC-6 cytotox	IEC-6 cytotox cf
O=C(NC1CCCC1)c1ccc2nc(-c3ccco3)c(-c3ccco3)nc2c1	-13	0	5	0	2	-8	nt
CCn1cc(C(=O)NC2CCCc3c2cnn3-c2cccc(C)c2C)cn1 (stereo not given)	nt	nt	nt	nt	nt	22*	14
CCN(CC)c1ccc(NC(=O)c2cc(OC)cc(OC)c2)c(C)c1	92*	78*	11	nt	78*	78*	60*
O=C1CC(c2cccc(Cl)c2)c2cc3c(cc2N1)CCC3 (stereo not given)	34	9	32*	0	27*	28*	29*
CCn1c(C)c(C)c2cc(C(=O)N3CCc4ccccc4C3)ccc21	nt	nt	nt	nt	nt	46*	30*
Cc1ccc2c(c1)C(=O)C(=O)N2CC1COc2ccccc2O1 (stereo not given)	nt	nt	nt	nt	nt	83*	9
Cn1nc([N+](=O)[O-])nc1Sc1nnc(-c2ccccc2)o1	95*	92*	4	11	76*	68*	68*
CCOc1ccc(S(=O)(=O)N2CCCC(C(=O)Nc3ccccc3)C2)cc1 (stereo not given)	nt	nt	nt	nt	nt	5	nt
CCCCN1C(=O)C(O)(c2ccccc2)c2cc(Br)ccc21 (stereo not given)	nt	nt	nt	nt	nt	-2	nt
COc1ccccc1C(=O)N1CCN(c2cccc(Cl)c2)CC1	95*	80*	31*	56*	83*	77*	55*
NCC(=O)Nc1ccc(Cl)cc1C(=O)c1ccc[nH]1	nt	58*	nt	1	37*	31*	9
CCOc1ccc2c(c1)C(=O)C(=O)N2CC1COc2ccccc2O1 (stereo not given)	nt	nt	nt	nt	nt	72*	14
COc1cc(NS(=O)(=O)c2ccc(C)cc2)c2ncccc2c1	22	1	11	4	7	79*	74*
O=C(NCc1ccccc1)c1nc(S(=O)(=O)Cc2ccccc2)ncc1Cl	nt	nt	nt	nt	nt	52*	24*
O=[N+]([O-])c1cccc(CSC2=NCCN2S(=O)(=O)c2ccccc2)c1	nt	nt	nt	nt	nt	5	nt
O=C(CN1C(=O)CSc2ccc(S(=O)(=O)N3CCOCC3)cc21)NCc1ccc(Cl)cc1	nt	nt	nt	nt	nt	2	nt
COc1ccc(Nc2nc(N)c(C(=O)c3ccc(F)cc3)s2)cc1	nt	nt	nt	nt	nt	74*	57*
Cc1ccc(CNC(=S)Nc2ccc(NS(=O)(=O)c3ccc(C)cc3)cc2)cc1	nt	nt	nt	nt	nt	-5	nt
CCCCS(=O)(=O)/C=C\C=C/S(=O)(=O)CCCC	98*	101*	3	5	105*	102*	40*
CCCCN1C(=O)N(c2nnc(C(C)(C)C)s2)C(O)C1c1ccc(C)cc1 (stereo not given)	nt	-5	nt	-4	-5	-4	nt
COc1ccc(C2C(O)C(c3c[nH]c4ccccc34)=NN2C(=O)CCl)cc1 (stereo not given)	nt	nt	nt	nt	nt	102*	100*
Cc1cc(C(=O)N/N=C/C=C/c2ccccc2)n[nH]1	nt	-4	nt	0	-2	-3	nt
Cc1cc(C)c2cc(C#N)c(SCC(=O)Nc3cc(C)on3)nc2c1	nt	nt	nt	nt	nt	8	nt
O=C(CN1C(=O)c2ccccc2S1(=O)=O)NC(Nc1ccccc1F)C(Cl)(Cl)Cl (stereo not given)	0	2	1	0	3	1	nt
COc1ccccc1N1CCN(C(=O)c2ccc3[nH]c(C)c(C)c3c2)CC1	nt	nt	nt	nt	nt	73*	57*
Oc1ccc(C2=NN(c3ccccc3)C(c3ccc(F)cc3)C2)cc1 (stereo not given)	nt	nt	nt	nt	nt	4	nt

Source: PubChem BioAssay (several laboratories)
